Bioassay records from PubChem BioAssay.
GSK3 alpha inh – inhibitors of human GSK-3 alpha kinase; ADP-Glo luminescence, 60 min; inhibition, % at 10 µM; 0.1% of 320,000 active; AID 2650;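 active = more than half of replicates show inhibition above 20%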;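 note: GST-tagged GSK-3 alpha with peptide substrate and 25 µM ATP; 0% = DMSO neutral wells and 100% = GW8510 positive control wells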
STK33 kinase inh – blocks human STK33 kinase activity; Q9BYT3; purified STK33, MBP phosphorylation, ADP-Glo luminescence; inhibition, % at 10 µM; 0.073% of 320,000 active; AID 2661;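 active = inhibition at or above 25%, using the most active replicate where run in duplicate; inactive = inhibition below 25%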
DYRK1A inh – Dyrk1A (rat) kinase inhibition. ADP-Glo luminescence, NFATc1 peptide. inhibition, % at 12.5 µM. 0.43% of 310,000 active. AID 504441; in the data active = inhibition above about 50%;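 note: plate controls were vehicle with enzyme for no effect and no enzyme for full effect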
Rin1 Abl inh – human Rin1-Abl interaction inhibition. inhibition, % at 7.35 µM. P00519+Q13671. TR-FRET Rin1/Abl binding, biochemical. 0.4% of 360,000 active. AID 588664; in the data active = inhibition above about 5%, passing the limit was not always enough
GSK3beta inhib – inhibitors of human GSK3beta kinase; P49841; 0.038% of 300,000 active; AID 2097; activity score (negative = inhibition), % at 10 µM; GST-GSK3beta kinase, ADP-Glo luminescence, 60 min; stronger effect = lower value;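 active = more than half of replicate wells score below -50%, meaning over 50% inhibition versus plate controls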;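 note: 0% = median DMSO wells and -100% = median GW8510 positive control wells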
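Test system – GST-tagged human GSK3beta kinase, cell-free · Incubation – 60 min enzyme reaction, room temperature · Signal – ADP-Glo luminescence · Also added – peptide substrate and ATP at 25 µM · Controls – DMSO neutral wells and GW8510 at 20 µM as positive · Buffer or medium – Tris/MgCl2 kinase buffer · Measure – Luminescence-derived activity versus plate DMSO and GW8510 wells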
Arr AP2 block – human beta-arrestin and AP2 interaction inhibition; FITC-arrestin peptide / GST-AP2 beads, flow cytometry; AP2 beta2 appendage carries R879A mutation; inhibition, % at 10 µM; 0.31% of 340,000 active; AID 504490;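 active = inhibition above a set limit, near 3 SD of compounds lacking own fluorescence, cut at about 54% in these data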;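 note: plate controls were DMSO wells for no effect and 5 µM unlabelled arrestin peptide for full effect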
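System: GST-AP2 R879A glutathione beads | Also added: FITC-arrestin peptide, 50 nM | Times: 12 min plus 1 h, RT | Signal: Bead flow cytometry, FITC channel | Buffer or medium: PBS with 0.05% Tween 20 and 0.1% BSA | Read-out basis: Percent drop in bead-associated FITC signal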
Rin1-Abl confirm – confirmation of inhibitors of human Rin1-Abl interaction; 49% of 1,300 active; AID 602124; shares compounds with Rin1 Abl inh; TR-FRET Rin1-Abl binding, purified proteins; inhibition, % at 7.35 µM
GFP quench – quenches GFP fluorescence, counter-screen for Rin1-Abl inhibitors; shares compounds with Rin1 Abl inh; inhibitors/quenchers counterscreen; inhibition, % at 6.75 µM; 8.5% of 1,300 active; AID 602125;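 note: ABL1-eGFP fusion protein alone without its partner RIN1-SBP; 0% = protein with vehicle and 100% = wells lacking protein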
GFP quench dose – counter-screen for Rin1-Abl inhibitors: GFP quenchers, dose response. shares compounds with Rin1 Abl inh. 230 tested, under 10 active. IC50, µM. GFP fluorescence interference/quenching counterscreen. AID 602182; call rule not given here;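 note: ABL1-eGFP fusion protein alone without its RIN1 binding partner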
Active calls of the source: *. Hits are enriched below; roughly 0.99% of the tested compounds scored in any of these assays. Cut-off read from the data, not from the text of the source, unless noted: active = inhibition above about 6.5%; inactive = the rest.

`Cc1cccc(C)c1NC(=O)c1csc(COCCO)n1` gave Rin1 Abl inh 0.
Screening O=c1cc(SCc2ccccc2)nc[nH]1 returned Rin1 Abl inh 89*, Arr AP2 block 2, Rin1-Abl confirm 98*, GFP quench 1 and GFP quench dose >68.
For COc1ccc2nc(Nc3nc(C)c(CCC(C)C)c(=O)[nH]3)nc(C)c2c1 the results were GSK3 alpha inh 0, STK33 kinase inh 1, DYRK1A inh 5, Rin1 Abl inh 8.2*, GSK3beta inhib 8, Arr AP2 block 28, Rin1-Abl confirm -4 and GFP quench -2.
CC1=C(O)C(=O)C(C2=C(O)C(=O)C(C)=C(O)C2=O)=C(O)C1=O was read as DYRK1A inh 4, Rin1 Abl inh 46*, Arr AP2 block 0, Rin1-Abl confirm 37* and GFP quench 28*.
Cc1ccc2c(c1)c1ccc3c(c1n2C)C(=O)C=CC3=O was read as DYRK1A inh -3, Rin1 Abl inh 1 and Arr AP2 block 48.
CC(=O)Nc1cccc(Oc2ncnc3scc(-c4ccccc4)c23)c1 was read as GSK3 alpha inh -1, STK33 kinase inh 0, DYRK1A inh 4, Rin1 Abl inh -1, GSK3beta inhib 0 and Arr AP2 block 4.
For CN[C@H]1C[C@H]2c3[nH]c4ccc(-c5cccc(C)c5)cc4c3CCN2C[C@H]1[C@H](C)O the results were Rin1 Abl inh 2.
`CCOc1ccc(CN(C)C(=O)CNC(=O)c2sc3ccccc3c2Cl)cc1` gave GSK3 alpha inh 1, STK33 kinase inh -2, DYRK1A inh -1, Rin1 Abl inh 0 and Arr AP2 block -2.
Screening CN(CCc1ccccc1)C(=O)c1ccc(NC(=O)Cc2ccc(NC(=O)C3CCN(C(=O)C4CC4)CC3)cc2)cc1 returned DYRK1A inh 8, Rin1 Abl inh 13*, Arr AP2 block 17, Rin1-Abl confirm 15* and GFP quench -4.
For COc1ccc(CC(=O)NCc2cccc(Cl)c2)cc1S(=O)(=O)N1CCOCC1 the results were Rin1 Abl inh 0.
For Cc1cc(C)nc(SCC(=O)Nc2ccc(S(=O)(=O)N3CCCCC3)cc2)n1 the results were GSK3 alpha inh 0, STK33 kinase inh -1, DYRK1A inh 3, Rin1 Abl inh 6.3*, GSK3beta inhib 0, Arr AP2 block -2, Rin1-Abl confirm 4 and GFP quench 0.
Screening CC1(c2ccccc2)NC(=O)N(CC(=O)Nc2ccc3c(c2)CCC3)C1=O (configuration not stated) returned GSK3 alpha inh 0, STK33 kinase inh -1, Rin1 Abl inh 8.2*, Arr AP2 block -7, Rin1-Abl confirm -2 and GFP quench 1.
Screening O=C(NCCCc1ccc(F)cc1)C1CCC(=O)N(CCN2CCOCC2)C1 (configuration not stated) returned GSK3 alpha inh -1, STK33 kinase inh 1, DYRK1A inh 8, Rin1 Abl inh 2, GSK3beta inhib 2 and Arr AP2 block -1.
For Cc1ccc2nc(SCC(=O)OCc3ccccc3)nc(=O)n2c1 the results were DYRK1A inh -7, Rin1 Abl inh -2, GSK3beta inhib 2 and Arr AP2 block 26.
Screening Oc1ccc(-c2cn3c(n2)SCC3)cc1O returned GSK3 alpha inh 8, STK33 kinase inh 3, DYRK1A inh 25, Rin1 Abl inh 26*, GSK3beta inhib 0, Arr AP2 block 10, Rin1-Abl confirm 20* and GFP quench 15*.
Screening CCCOc1ccc(/C=N\NC(=O)CCc2n[nH]c(=O)[nH]c2=O)cc1OC returned GSK3 alpha inh 2, STK33 kinase inh -2, DYRK1A inh 8, Rin1 Abl inh 7.8*, GSK3beta inhib -2, Arr AP2 block -6, Rin1-Abl confirm 8.8* and GFP quench 0.
CC(C)c1nc2oc3c(=O)[nH]cnc3c2c2c1CCC2 was read as GSK3 alpha inh 0, STK33 kinase inh -1, DYRK1A inh -13, Rin1 Abl inh 7.8*, GSK3beta inhib 1, Arr AP2 block 13, Rin1-Abl confirm 13* and GFP quench -1.
For CCOC(=O)C1=C[C@@H](c2ccccc2)N(S(=O)(=O)c2ccc(C)cc2)[C@H]1c1ccccc1Cl the results were Rin1 Abl inh 2.
`CCCOc1ccc(/C=N/NC(=O)CSc2ccccn2)cc1OC` gave GSK3 alpha inh -1, STK33 kinase inh -1, DYRK1A inh 3, Rin1 Abl inh 16*, GSK3beta inhib 1, Arr AP2 block 2, Rin1-Abl confirm 22*, GFP quench 0 and GFP quench dose >68.
For Cc1ncc(CN2CCCC(C(=O)Nc3ccc(-c4ccco4)cc3)C2)cn1 (configuration not stated) the results were GSK3 alpha inh -1, STK33 kinase inh -2, DYRK1A inh -1, Rin1 Abl inh 15*, Arr AP2 block 23, Rin1-Abl confirm 10* and GFP quench -2.
COc1cc(C(=O)Nc2ccc(S(=O)(=O)N3CCOCC3)cc2)c([N+](=O)[O-])cc1OC was read as GSK3 alpha inh -1, STK33 kinase inh -1, DYRK1A inh -6, Rin1 Abl inh 11*, GSK3beta inhib 2, Arr AP2 block -2, Rin1-Abl confirm 0 and GFP quench 0.
`O=C(NC1CCCc2c1cnn2-c1ccccc1F)c1ccncc1` (configuration not stated) gave Rin1 Abl inh -3.
COc1ccc(NC(=O)CSc2nc(N)cc(=O)[nH]2)cc1S(=O)(=O)N1CCCCC1 was read as DYRK1A inh 2, Rin1 Abl inh 11*, Arr AP2 block 11, Rin1-Abl confirm 7.7* and GFP quench 0.
